# Assay results from ChEMBL document CHEMBL4808188, “Development of BET inhibitors as potential treatments for cancer: A search for structural diversity” (Bioorg Med Chem Lett, 2021).
# Biological target: T1, Bromodomain-containing protein 4 (Homo sapiens, UniProt O60885)
# Test: Inhibition of BRD4 (unknown origin) assessed as reduction in c-Myc expression
# Conditions: not given
# Method in brief: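 Functional c-Myc assay with MYC expression as the read-out; IC50 in nM, reported as mean ± SEM.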
row,Compound,IC50
1,[2H]C([2H])([2H])c1nnn(C)c1-c1cnc2c3ccc(C(C)(C)O)c(F)c3n([C@H](c3cc(C)on3)C3CCOCC3)c2c1,3.9 nM
2,[2H]C([2H])([2H])c1nnn(C)c1-c1cnc2c3cc(F)c(C(C)(C)O)cc3n([C@H](c3cc(C)on3)C3CCOCC3)c2c1,2.2 nM
3,[2H]C([2H])([2H])c1nnn(C)c1-c1cnc2c3cc(F)c(C(C)(C)O)cc3n([C@H](c3ccccc3)C3CCOCC3)c2c1,2 nM
4,Cc1cc([C@H](C2CCOCC2)n2c3cc(C(C)(C)O)ccc3c3ncc(-c4c(C)nnn4C)cc32)no1,2.8 nM
5,[2H]C([2H])([2H])c1nnn(C)c1-c1cnc2c3c(F)cc(C(C)(C)O)cc3n([C@H](c3cc(C)on3)C3CCOCC3)c2c1,2.8 nM
6,Cc1nnn(C)c1-c1cnc2c3ccc(C(C)(C)O)cc3n(C(c3cnn[nH]3)C3CCOCC3)c2c1 (stereo not drawn),210 nM

# Tested on: not listed separately
# Test: Metabolic stability in monkey liver microsomes assessed as half life measured upto 120 mins
# Type: ADME, Macaca mulatta, Microsome
# Conditions: rhesus monkey
row,Compound,half-life
1,[2H]C([2H])([2H])c1nnn(C)c1-c1cnc2c3ccc(C(C)(C)O)c(F)c3n([C@H](c3cc(C)on3)C3CCOCC3)c2c1,23 min
2,[2H]C([2H])([2H])c1nnn(C)c1-c1cnc2c3cc(F)c(C(C)(C)O)cc3n([C@H](c3cc(C)on3)C3CCOCC3)c2c1,21 min
3,[2H]C([2H])([2H])c1nnn(C)c1-c1cnc2c3cc(F)c(C(C)(C)O)cc3n([C@H](c3ccccc3)C3CCOCC3)c2c1,19 min
4,Cc1cc([C@H](C2CCOCC2)n2c3cc(C(C)(C)O)ccc3c3ncc(-c4c(C)nnn4C)cc32)no1,16 min
5,[2H]C([2H])([2H])c1nnn(C)c1-c1cnc2c3c(F)cc(C(C)(C)O)cc3n([C@H](c3cc(C)on3)C3CCOCC3)c2c1,34 min

# Tested on: not listed separately
# Test: Solubility of the compound in phosphate buffer at pH 6.5
# Type: physicochemical
# Conditions: not given
# Method in brief: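 Solubility measured in 50 mM phosphate buffer at pH 6.5; reported in µg/mL.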
row,Compound,solubility
1,[2H]C([2H])([2H])c1nnn(C)c1-c1cnc2c3ccc(C(C)(C)O)c(F)c3n([C@H](c3cc(C)on3)C3CCOCC3)c2c1,120 µg/mL
2,[2H]C([2H])([2H])c1nnn(C)c1-c1cnc2c3cc(F)c(C(C)(C)O)cc3n([C@H](c3ccccc3)C3CCOCC3)c2c1,4 µg/mL

# Tested on: not listed separately
# Test: Protein binding in human serum assessed as free fraction
# Type: ADME, cell-free
# Conditions: not given
row,Compound,fraction unbound
1,[2H]C([2H])([2H])c1nnn(C)c1-c1cnc2c3ccc(C(C)(C)O)c(F)c3n([C@H](c3cc(C)on3)C3CCOCC3)c2c1,0.16
2,[2H]C([2H])([2H])c1nnn(C)c1-c1cnc2c3cc(F)c(C(C)(C)O)cc3n([C@H](c3ccccc3)C3CCOCC3)c2c1,0.01

# Tested on: not listed separately
# Test: Antitumor activity against human JJN-3R cells xenografted in mouse assessed as tumor growth inhibition at 2 mg/kg, po qd administered for 7 days beginning 8 days after tumor-cell implantation
# Type: functional
# Conditions: 168 h, time 7 day, read-out: TGI
# Method in brief: (§1)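 JJN3R multiple myeloma xenograft in mice. Oral dosing once daily for 7 days began 8 days after tumor-cell implantation, on established tumors. Read-out was % tumor growth inhibition, and the minimum efficacious dose was identified.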
row,Compound,inhibition in vivo at 2 mg/kg
1,[2H]C([2H])([2H])c1nnn(C)c1-c1cnc2c3cc(F)c(C(C)(C)O)cc3n([C@H](c3ccccc3)C3CCOCC3)c2c1,77%

# Tested on: not listed separately
# Test: Antitumor activity against human JJN-3R cells xenografted in po dosed mouse assessed as tumor growth inhibition administered qd for 7 days beginning 8 days after tumor-cell implantation
# Type: functional
# Conditions: 168 h, time 7 day, read-out: MED
# Method in brief: as §1
row,Compound,minimal effective dose
1,[2H]C([2H])([2H])c1nnn(C)c1-c1cnc2c3ccc(C(C)(C)O)c(F)c3n([C@H](c3cc(C)on3)C3CCOCC3)c2c1,4 mg/kg

# Tested on: not listed separately
# Test: Metabolic stability in human liver microsomes assessed as half life measured upto 120 mins
# Type: ADME, Microsome
# Conditions: not given
row,Compound,half-life
1,[2H]C([2H])([2H])c1nnn(C)c1-c1cnc2c3ccc(C(C)(C)O)c(F)c3n([C@H](c3cc(C)on3)C3CCOCC3)c2c1,79 min
2,[2H]C([2H])([2H])c1nnn(C)c1-c1cnc2c3cc(F)c(C(C)(C)O)cc3n([C@H](c3cc(C)on3)C3CCOCC3)c2c1,54 min
3,[2H]C([2H])([2H])c1nnn(C)c1-c1cnc2c3cc(F)c(C(C)(C)O)cc3n([C@H](c3ccccc3)C3CCOCC3)c2c1,52 min
4,Cc1cc([C@H](C2CCOCC2)n2c3cc(C(C)(C)O)ccc3c3ncc(-c4c(C)nnn4C)cc32)no1,61 min
5,[2H]C([2H])([2H])c1nnn(C)c1-c1cnc2c3c(F)cc(C(C)(C)O)cc3n([C@H](c3cc(C)on3)C3CCOCC3)c2c1,120 min

# Tested on: not listed separately
# Test: Antitumor activity against human JJN-3R cells xenografted in mouse assessed as tumor growth inhibition at 4 mg/kg, po qd administered for 7 days beginning 8 days after tumor-cell implantation
# Type: functional
# Conditions: 168 h, time 7 day, read-out: TGI
# Method in brief: as §1
row,Compound,inhibition in vivo at 4 mg/kg
1,[2H]C([2H])([2H])c1nnn(C)c1-c1cnc2c3ccc(C(C)(C)O)c(F)c3n([C@H](c3cc(C)on3)C3CCOCC3)c2c1,71%
2,[2H]C([2H])([2H])c1nnn(C)c1-c1cnc2c3cc(F)c(C(C)(C)O)cc3n([C@H](c3ccccc3)C3CCOCC3)c2c1,78%

# Tested on: not listed separately
# Test: Metabolic stability in rat liver microsomes assessed as half life measured upto 120 mins
# Type: ADME, Microsome
# Conditions: not given
row,Compound,half-life
1,[2H]C([2H])([2H])c1nnn(C)c1-c1cnc2c3ccc(C(C)(C)O)c(F)c3n([C@H](c3cc(C)on3)C3CCOCC3)c2c1,30 min
2,[2H]C([2H])([2H])c1nnn(C)c1-c1cnc2c3cc(F)c(C(C)(C)O)cc3n([C@H](c3cc(C)on3)C3CCOCC3)c2c1,3 min
3,[2H]C([2H])([2H])c1nnn(C)c1-c1cnc2c3cc(F)c(C(C)(C)O)cc3n([C@H](c3ccccc3)C3CCOCC3)c2c1,46 min
4,Cc1cc([C@H](C2CCOCC2)n2c3cc(C(C)(C)O)ccc3c3ncc(-c4c(C)nnn4C)cc32)no1,26 min
5,[2H]C([2H])([2H])c1nnn(C)c1-c1cnc2c3c(F)cc(C(C)(C)O)cc3n([C@H](c3cc(C)on3)C3CCOCC3)c2c1,33 min

# Tested on: not listed separately
# Test: Metabolic stability in dog liver microsomes assessed as half life measured upto 120 mins
# Type: ADME, Canis lupus familiaris, Microsome
# Conditions: liver microsomes
row,Compound,half-life
1,[2H]C([2H])([2H])c1nnn(C)c1-c1cnc2c3ccc(C(C)(C)O)c(F)c3n([C@H](c3cc(C)on3)C3CCOCC3)c2c1,52 min
2,[2H]C([2H])([2H])c1nnn(C)c1-c1cnc2c3cc(F)c(C(C)(C)O)cc3n([C@H](c3cc(C)on3)C3CCOCC3)c2c1,33 min
3,Cc1cc([C@H](C2CCOCC2)n2c3cc(C(C)(C)O)ccc3c3ncc(-c4c(C)nnn4C)cc32)no1,38 min
4,[2H]C([2H])([2H])c1nnn(C)c1-c1cnc2c3c(F)cc(C(C)(C)O)cc3n([C@H](c3cc(C)on3)C3CCOCC3)c2c1,71 min

# Same assay, conditions: microsomes, 2 h
row,Compound,t1/2
1,[2H]C([2H])([2H])c1nnn(C)c1-c1cnc2c3cc(F)c(C(C)(C)O)cc3n([C@H](c3ccccc3)C3CCOCC3)c2c1,32 min

# Tested on: not listed separately
# Test: Permeability of the compound at pH 7.4 by PAMPA
# Type: ADME
# Conditions: read-out: permeability
# Method in brief: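 PAMPA run at pH 7.4; permeability reported in nm/sec.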
row,Compound,Papp
1,[2H]C([2H])([2H])c1nnn(C)c1-c1cnc2c3ccc(C(C)(C)O)c(F)c3n([C@H](c3cc(C)on3)C3CCOCC3)c2c1,80 ×10⁻⁶ cm/s
2,[2H]C([2H])([2H])c1nnn(C)c1-c1cnc2c3cc(F)c(C(C)(C)O)cc3n([C@H](c3cc(C)on3)C3CCOCC3)c2c1,69 ×10⁻⁶ cm/s
3,[2H]C([2H])([2H])c1nnn(C)c1-c1cnc2c3cc(F)c(C(C)(C)O)cc3n([C@H](c3ccccc3)C3CCOCC3)c2c1,69 ×10⁻⁶ cm/s
4,Cc1cc([C@H](C2CCOCC2)n2c3cc(C(C)(C)O)ccc3c3ncc(-c4c(C)nnn4C)cc32)no1,35 ×10⁻⁶ cm/s
5,[2H]C([2H])([2H])c1nnn(C)c1-c1cnc2c3c(F)cc(C(C)(C)O)cc3n([C@H](c3cc(C)on3)C3CCOCC3)c2c1,41 ×10⁻⁶ cm/s
6,Cc1nnn(C)c1-c1cnc2c3ccc(C(C)(C)O)cc3n(C(c3cnn[nH]3)C3CCOCC3)c2c1 (stereo not drawn),12 ×10⁻⁶ cm/s

# Tested on: not listed separately
# Test: Metabolic stability in mouse liver microsomes assessed as half life measured upto 120 mins
# Type: ADME, Microsome
# Conditions: not given
row,Compound,half-life
1,[2H]C([2H])([2H])c1nnn(C)c1-c1cnc2c3ccc(C(C)(C)O)c(F)c3n([C@H](c3cc(C)on3)C3CCOCC3)c2c1,30 min
2,[2H]C([2H])([2H])c1nnn(C)c1-c1cnc2c3cc(F)c(C(C)(C)O)cc3n([C@H](c3cc(C)on3)C3CCOCC3)c2c1,26 min
3,[2H]C([2H])([2H])c1nnn(C)c1-c1cnc2c3cc(F)c(C(C)(C)O)cc3n([C@H](c3ccccc3)C3CCOCC3)c2c1,41 min
4,Cc1cc([C@H](C2CCOCC2)n2c3cc(C(C)(C)O)ccc3c3ncc(-c4c(C)nnn4C)cc32)no1,10 min
5,[2H]C([2H])([2H])c1nnn(C)c1-c1cnc2c3c(F)cc(C(C)(C)O)cc3n([C@H](c3cc(C)on3)C3CCOCC3)c2c1,17 min

# Biological target: T1, Bromodomain-containing protein 4
# Test: Inhibition of BRD4 (unknown origin)
# Conditions: not given
# Method in brief: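 BRD4 binding assay; IC50 in nM, reported as mean ± SEM.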
row,Compound,IC50
1,[2H]C([2H])([2H])c1nnn(C)c1-c1cnc2c3ccc(C(C)(C)O)c(F)c3n([C@H](c3cc(C)on3)C3CCOCC3)c2c1,2 nM
2,[2H]C([2H])([2H])c1nnn(C)c1-c1cnc2c3cc(F)c(C(C)(C)O)cc3n([C@H](c3cc(C)on3)C3CCOCC3)c2c1,1.4 nM
3,[2H]C([2H])([2H])c1nnn(C)c1-c1cnc2c3cc(F)c(C(C)(C)O)cc3n([C@H](c3ccccc3)C3CCOCC3)c2c1,0.9 nM
4,Cc1cc([C@H](C2CCOCC2)n2c3cc(C(C)(C)O)ccc3c3ncc(-c4c(C)nnn4C)cc32)no1,1.6 nM
5,Cc1nnn(C)c1-c1cnc2c3ccc(C(C)(C)O)cc3n(C(c3cnn[nH]3)C3CCOCC3)c2c1 (stereo not drawn),27 nM

# Tested on: not listed separately
# Test: AUC (0 to 24 hrs) in mouse at 3 mg/kg, po measured for 24 hrs
# Type: ADME, organism-based
# Parameters: route oral, time 24 hrs, dose 3 mg/kg
# Conditions: in vivo
row,Compound,AUC(0-t) at 24 h
1,[2H]C([2H])([2H])c1nnn(C)c1-c1cnc2c3ccc(C(C)(C)O)c(F)c3n([C@H](c3cc(C)on3)C3CCOCC3)c2c1,8.7 µM·h
2,[2H]C([2H])([2H])c1nnn(C)c1-c1cnc2c3cc(F)c(C(C)(C)O)cc3n([C@H](c3ccccc3)C3CCOCC3)c2c1,12.6 µM·h

# Tested on: not listed separately
# Test: Antiproliferative activity against Velcade-resistant human JJN-3R cells assessed as reduction in cell viability
# Type: functional, cell-based
# Conditions: not given
# Method in brief: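 Multiple myeloma cell proliferation assay in the Velcade-resistant JJN3R line; IC50 taken from proliferation.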
row,Compound,IC50
1,[2H]C([2H])([2H])c1nnn(C)c1-c1cnc2c3ccc(C(C)(C)O)c(F)c3n([C@H](c3cc(C)on3)C3CCOCC3)c2c1,13 nM
2,[2H]C([2H])([2H])c1nnn(C)c1-c1cnc2c3cc(F)c(C(C)(C)O)cc3n([C@H](c3cc(C)on3)C3CCOCC3)c2c1,14 nM
3,[2H]C([2H])([2H])c1nnn(C)c1-c1cnc2c3cc(F)c(C(C)(C)O)cc3n([C@H](c3ccccc3)C3CCOCC3)c2c1,6 nM
4,Cc1cc([C@H](C2CCOCC2)n2c3cc(C(C)(C)O)ccc3c3ncc(-c4c(C)nnn4C)cc32)no1,11 nM
5,[2H]C([2H])([2H])c1nnn(C)c1-c1cnc2c3c(F)cc(C(C)(C)O)cc3n([C@H](c3cc(C)on3)C3CCOCC3)c2c1,3.9 nM
6,Cc1nnn(C)c1-c1cnc2c3ccc(C(C)(C)O)cc3n(C(c3cnn[nH]3)C3CCOCC3)c2c1 (stereo not drawn),710 nM
